# Results from different studies.
# Lines come from different studies, so protocols differ.
# Target: Glycogen synthase kinase-3 beta (GSK3B, Homo sapiens, UniProt P49841)
SMILES,assay,conditions,measurement,result
CN1CCN(C(=O)c2ccc(NC(=O)Nc3ccc(N(C)c4ccnc(Nc5ccc(CS(C)(=O)=O)cc5)n4)cc3)cc2)CC1,binding,1 µM,remaining binding,95%
CC#CC(=O)N1CCC[C@H]1c1nc(-c2ccc(C(=O)Nc3ccccn3)cc2)c2c(N)nccn12,"enzyme activity, inhibitor",1 µM,inhibition,0%
CCCCC(=O)Nc1ccc(-c2ccc3ncn(CCC)c(=O)c3c2)cn1,"binding, competition with immobilised ligand",0.5 µM,remaining binding,100%
C=CC(=O)N1CCC([C@@H]2CCNc3c(C(N)=O)c(-c4ccc(Oc5ccccc5)cc4)nn32)CC1,"enzyme activity, inhibitor",1 µM,inhibition,16%
COc1ccc2oc(-c3ccc4nc(N)oc4c3)c/c(=N\c3ccccc3NC(=O)CCN)c2c1,binding,1 µM,remaining binding,106%
N#Cc1ccc(NC(=O)Nc2ccccc2)cc1,"cell-free assay, competition with immobilised ligand",25 µM,remaining binding,100%
Cc1cc(O)c(-c2ccc([C@@H](C)CN(C)C)cc2)c2c1[nH]c(=O)c1sccc12,"enzyme activity, inhibitor","0.1 µM, lysate",inhibition,-0.958%
CC(=O)ON=C1C=CC(=C(C#N)c2ccccc2)C=C1,"enzyme activity, inhibitor, ADP detection",2 µM,activity vs control,88%
CC(C)S(=O)(=O)c1ccc2nccc(Nc3ccc4sc(C5CCCC5)nc4c3)c2c1,"enzyme activity, inhibitor",1 µM,activity vs control,113%
C1=C/COCc2cc(ccc2OCCN2CCCC2)Nc2nccc(n2)-c2cccc(c2)COC/1,binding,0.1 µM,remaining binding,82%
C[C@H]1CC[C@H](n2c3cnccc3c3cnc(Nc4ccc5c(n4)CCN(C(=O)CO)C5)nc32)CC1,cell-free assay,1 µM,remaining signal,72%
